In ChEMBL document CHEMBL2311305, “Antiproliferative potency of novel benzofuran-2-carboxamides on tumour cell lines: cell death mechanisms and determination of crystal structure” (Eur J Med Chem, 2013):
Activity calls are given as the source filed them. No cut-off for these calls is given here.

Experiments:
[1] = test system: HeLa; experiment: Cytotoxicity against human HeLa cells after 72 hrs by MTT assay; type: functional, cell-based; conditions: Homo sapiens, HeLa, 72 h
Procedure, shortened: (§1)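 Cells seeded at 3000-6000 per well on day 0, according to cell line doubling time. Compound added in five 10-fold dilutions, 72-h incubation, then MTT colorimetric read-out. Absorbances converted to percentage growth by NCI formulae. IC50 obtained by linear regression between the concentrations bracketing PG 50; ">100" assigned when no concentration reaches it. Quadruplicate points, three independent experiments.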

[2] = test system: MIA PaCa-2; experiment: Cytotoxicity against human MIAPaCa2 cells after 72 hrs by MTT assay; type: functional, cell-based; conditions: Homo sapiens, MIA PaCa-2, 72 h; procedure, shortened: as §1
[3] = test system: WI-38; experiment: Cytotoxicity against human WI38 cells after 72 hrs by MTT assay; type: cell-based; conditions: Homo sapiens, WI-38, 72 h; procedure, shortened: as §1
[4] = test system: SW-620; experiment: Cytotoxicity against human SW620 cells after 72 hrs by MTT assay; type: functional, cell-based; conditions: for IC50: Homo sapiens, SW-620, 72 h; procedure, shortened: as §1
[5] = test system: MCF7; experiment: Cytotoxicity against human MCF7 cells after 72 hrs by MTT assay; type: functional, cell-based; conditions: Homo sapiens, MCF7, 72 h; procedure, shortened: as §1
[6] = test system: SK-BR-3; experiment: Cytotoxicity against human SKBR3 cells after 72 hrs by MTT assay; type: functional, cell-based; conditions: SK-BR-3, 72 h; procedure, shortened: as §1
[7] = test system: SW-620; experiment: Induction of mitotic catastrophe in human SW620 cells assessed as accumulation of G2/M phase cells at 5 to 10 uM after 24 to 48 hrs by PI-staining based flow cytometric analysis relative to control; type: functional, cell-based
[8] = test system: SW-620; experiment: Induction of apoptosis in human SW620 cells assessed as caspase9 activation at 10 uM after 24 to 48 hrs by caspase protease assay; type: functional, cell-based
Procedure, shortened: (§2)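 Compound at 5 µM on SK-BR-3 and 10 µM on SW620. Cells harvested after 24 and 48 h, washed in PBS, lysed 10 min on ice, centrifuged. Lysate diluted to 3 mg/mL protein and mixed with DTT-containing reaction buffer and caspase-3, -8 or -9 substrate. Incubated 90 min at 37 °C in the dark. Absorbance read at 405 nm, duplicates, compared with untreated control.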

[9] = test system: SW-620; experiment: Induction of apoptosis in human SW620 cells assessed as caspase8 activation at 10 uM after 24 to 48 hrs by caspase protease assay; type: functional, cell-based; procedure, shortened: as §2
[10] = test system: SW-620; experiment: Induction of apoptosis in human SW620 cells assessed as caspase3 activation at 10 uM after 24 to 48 hrs by caspase protease assay; type: functional, cell-based; procedure, shortened: as §2
[11] = test system: SW-620; experiment: Induction of cell cycle arrest in human SW620 cells assessed as G2/M phase cells at 10 uM after 48 hrs by PI-staining based flow cytometric analysis (reference value: 8.9 +/- 0.4%); type: functional
[12] = test system: SW-620; experiment: Induction of cell cycle arrest in human SW620 cells assessed as S phase cells at 10 uM after 48 hrs by PI-staining based flow cytometric analysis (reference value: 39.9 +/- 0.5%); type: functional
[13] = test system: SW-620; experiment: Induction of cell cycle arrest in human SW620 cells assessed as G2/M phase cells at 5 uM after 48 hrs by PI-staining based flow cytometric analysis (reference value: 8.9 +/- 0.4%); type: functional
[14] = test system: SW-620; experiment: Induction of cell cycle arrest in human SW620 cells assessed as S phase cells at 5 uM after 48 hrs by PI-staining based flow cytometric analysis (reference value: 39.9 +/- 0.5%); type: functional
[15] = test system: SW-620; experiment: Induction of cell cycle arrest in human SW620 cells assessed as G1 phase cells at 5 uM after 48 hrs by PI-staining based flow cytometric analysis (reference value: 51.1 +/- 2.5%); type: functional
[16] = test system: SW-620; experiment: Induction of cell cycle arrest in human SW620 cells assessed as G1 phase cells at 10 uM after 48 hrs by PI-staining based flow cytometric analysis (reference value: 51.1 +/- 2.5%); type: functional
[17] = test system: SW-620; experiment: Induction of cell cycle arrest in human SW620 cells assessed as subG1 phase cells at 10 uM after 48 hrs by PI-staining based flow cytometric analysis (reference value: 8.5 +/- 2.1%); type: functional
[18] = test system: SW-620; experiment: Induction of cell cycle arrest in human SW620 cells assessed as subG1 phase cells at 5 uM after 48 hrs by PI-staining based flow cytometric analysis (reference value: 8.5 +/- 2.1%); type: functional
[19] = test system: SW-620; experiment: Induction of cell cycle arrest in human SW620 cells assessed as G2/M phase cells at 10 uM after 24 hrs by PI-staining based flow cytometric analysis (reference value: 12.6 +/- 1%); type: functional
[20] = test system: SW-620; experiment: Induction of cell cycle arrest in human SW620 cells assessed as G2/M phase cells at 5 uM after 24 hrs by PI-staining based flow cytometric analysis (reference value: 12.6 +/- 1%); type: functional
[21] = test system: SW-620; experiment: Induction of cell cycle arrest in human SW620 cells assessed as S phase cells at 10 uM after 24 hrs by PI-staining based flow cytometric analysis (reference value: 41.1 +/- 0.8%); type: functional
[22] = test system: SW-620; experiment: Induction of cell cycle arrest in human SW620 cells assessed as S phase cells at 5 uM after 24 hrs by PI-staining based flow cytometric analysis (reference value: 41.1 +/- 0.8%); type: functional
[23] = test system: SW-620; experiment: Induction of cell cycle arrest in human SW620 cells assessed as G1 phase cells at 10 uM after 24 hrs by PI-staining based flow cytometric analysis (reference value: 46.3 +/- 1.8%); type: functional
[24] = test system: SW-620; experiment: Induction of cell cycle arrest in human SW620 cells assessed as G1 phase cells at 5 uM after 24 hrs by PI-staining based flow cytometric analysis (reference value: 46.3 +/- 1.8%); type: functional
[25] = test system: SW-620; experiment: Induction of cell cycle arrest in human SW620 cells assessed as subG1 phase cells at 10 uM after 24 hrs by PI-staining based flow cytometric analysis (reference value: 6.9 +/- 2.1%); type: functional
[26] = test system: SW-620; experiment: Induction of cell cycle arrest in human SW620 cells assessed as subG1 phase cells at 5 uM after 24 hrs by PI-staining based flow cytometric analysis (reference value: 6.9 +/- 2.1%); type: functional

O=C(Nc1nc2ccc(C3=NCCN3)cc2s1)c1cc2ccccc2o1
IC50 [1]: 59.8 µM
IC50 [2]: 97.1 µM
IC50 [3]: 59.2 µM
IC50 [4]: 56.4 µM
IC50 [5]: 50.9 µM
IC50 [6]: > 100 µM

N#Cc1ccc2nc(NC(=O)c3cc4ccccc4o3)sc2c1
IC50 [1]: 89.6 µM
IC50 [2]: > 100 µM
IC50 [3]: 34.9 µM
IC50 [4]: > 100 µM
IC50 [5]: 21.5 µM
IC50 [6]: > 100 µM

N#Cc1ccc2nc(NC(=O)c3cc4ccccc4o3)[nH]c2c1
IC50 [1]: > 100 µM
IC50 [2]: > 100 µM
IC50 [3]: 9.1 µM
IC50 [4]: 9.2 µM
IC50 [5]: > 100 µM
IC50 [6]: > 100 µM

Cl.O=C(Nc1ccc(C2=NCCN2)cc1)c1cc2ccccc2o1
Activity [7]: Active
Activity [8]: inactive
Activity [9]: inactive
Activity [10]: inactive
Activity [11]: 10.5%
Activity [12]: 42.6%
Activity [13]: 8.3%
Activity [14]: 40.7%
Activity [15]: 46.8%
Activity [16]: 46.9%
Activity [17]: 8.2%
Activity [18]: 4.9%
Activity [19]: 13.5%
Activity [20]: 12.7%
Activity [21]: 40.9%
Activity [22]: 43.9%
Activity [23]: 45.7%
Activity [24]: 43.4%
Activity [25]: 10.4%
Activity [26]: 7.1%
IC50 [1]: 27.5 µM
IC50 [2]: 31.5 µM
IC50 [3]: 23.3 µM
Activity [4]: Dose-dependent effect
IC50 [4]: 6.4 µM
IC50 [5]: 26.2 µM
IC50 [6]: 40.5 µM
